Measured values published in ChEMBL document CHEMBL1143161, “Non-charged thiamine analogs as inhibitors of enzyme transketolase” (Bioorg Med Chem Lett, 2008).

Legend:
Transketolase [1] = target: T1, Transketolase (Homo sapiens, UniProt P29401); assay: Inhibition of apo-transketolase by coupled TPPK/Apo-TK enzymatic assay
T1 sequence (P29401 whole entry): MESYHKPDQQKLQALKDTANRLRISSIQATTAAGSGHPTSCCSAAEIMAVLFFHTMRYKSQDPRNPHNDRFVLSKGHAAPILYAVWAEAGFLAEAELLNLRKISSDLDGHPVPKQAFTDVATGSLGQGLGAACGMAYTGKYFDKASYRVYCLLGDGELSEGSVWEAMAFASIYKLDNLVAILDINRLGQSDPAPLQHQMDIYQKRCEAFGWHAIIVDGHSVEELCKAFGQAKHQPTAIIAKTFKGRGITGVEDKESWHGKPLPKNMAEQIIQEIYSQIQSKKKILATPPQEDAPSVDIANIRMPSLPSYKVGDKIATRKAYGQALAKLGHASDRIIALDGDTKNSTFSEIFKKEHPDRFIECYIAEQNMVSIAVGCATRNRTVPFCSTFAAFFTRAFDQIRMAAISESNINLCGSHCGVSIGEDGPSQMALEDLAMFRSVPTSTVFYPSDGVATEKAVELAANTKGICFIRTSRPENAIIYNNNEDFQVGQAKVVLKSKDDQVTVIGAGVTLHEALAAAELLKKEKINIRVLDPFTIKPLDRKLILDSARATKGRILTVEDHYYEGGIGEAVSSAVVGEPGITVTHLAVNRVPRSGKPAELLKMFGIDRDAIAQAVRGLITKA
Method in brief: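 Each compound was first checked for pyrophosphorylation by TPPK, with thiamine as the control substrate; pyrophosphorylation was scored relative to thiamine. Compounds were then tested for competition with TPP in inhibiting TK activity. Kd is the average of at least three experiments, with data within 2-fold of the mean.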

Transketolase [2] = target: T1, Transketolase; assay: Inhibition of apo-transketolase
Transketolase [3] = target: T1, Transketolase; assay: Inhibition of transketolase in human HCT116 cells; type: cell-based, HCT-116
Method in brief: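 Cellular TK assay in human colon cancer HCT-116 cells, run in triplicate. EC50 reported as the average, with data within 4-fold of the mean.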

| Structure (SMILES) | Kd (Transketolase [1]) [nM] | Kd (Transketolase [2]) [µM] | EC50 (Transketolase [3]) [µM] |
| --- | --- | --- | --- |
| CC(=O)Nc1ncc(Cc2csc(CCO)c2C)c(N)n1 | 3 | 1.1 | 6.3 |
| Cc1c(Cc2cnc(C(C)C)nc2N)csc1CCO | 64 | > 500 | 2.6 |
| Cc1c(Cc2cnc(C3CC3)nc2N)csc1CCO | 60 | > 500 | 0.66 |
| Cc1c(Cc2cnc(C(F)(F)F)nc2N)csc1CCO | 63 | – | 25 |
| Cc1ncc(Cn2c(C)c(CCO[P@@](=O)(O)OP(=O)(O)O)sc2=O)c(N)n1 | – | 0.016 | – |
| Cc1ncc(Cc2csc(CCO)c2C)c(N)n1 [3-DEAZATHIAMINE] | 12 | 18 | 1.2 |

Now from value to compound:

| Kd (Transketolase [1]) [nM] | Kd (Transketolase [2]) [µM] | EC50 (Transketolase [3]) [µM] | Structure (SMILES) |
| --- | --- | --- | --- |
| – | 2.2 | 8.5 | Cc1c(Cc2cnc(N)nc2N)csc1CCO |
| 230 | > 500 | > 10 | Cc1c(Cc2cnc(-c3ccccc3)nc2N)csc1CCO |
| – | – | 17 | Cc1ncc(Cc2[nH]nc(CCO)c2C)c(N)n1 |
| – | – | 4.7 | Cc1ncc(Cc2nn(C)c(CCO)c2C)c(N)n1 |
| – | – | 1.1 | Cc1ncc(Cc2c(C)c(CCO)nn2C)c(N)n1 |
| – | > 100 | 52 | Cc1c(Cc2cncnc2N)csc1CCO |
| – | > 500 | 3.24 | Cc1ccc(Cn2c(C)c(CCO)sc2=O)c(N)n1 |
| – | 6800 | – | Cc1ncc(C[n+]2csc(CCO)c2C)c(N)n1 [THIAMINE ION] |
| – | 34 | 2.71 | Cc1ncc(Cn2c(C)c(CCO)sc2=O)c(N)n1 [THIAMINE THIAZOLONE] |
